Screening results from PubChem.
Lung fibro prol: blocks proliferation of human lung fibroblasts | LL 47 human lung fibroblast viability, ATP luminescence; hits give low values | viability, % at 10 µM | 85,000 compounds, 1.1% hits | AID 719;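 active = viability at or below 50% in the single dose screen; inactive = viability above 50%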;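 also: compound exposure lasted 72 h before the ATP readout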
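Material: human lung fibroblast line LL 47, low passage; Evaluation: viability percentage against median untreated-cell control; Buffer or medium: 15% FBS in IMEM; Incubation: 72 h compound exposure at 37 °C after overnight plating; Dosing: 0.1% DMSO in all compound wells; Measured by: CellTiter-Glo luminescence.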
PTEN del growth: growth suppressors of cells with PTEN tumor suppressor deletion | HCT116 PTEN-null viability, CellTiter-Glo, 60 h; hits give low values | viability, % at 10 µM | 140,000 compounds, 1.2% hits | AID 827;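 active = viability at or below a set limit, 4 SD under the median of all tested compounds, cut at about 3.7% in these data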;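 also: PTEN knockout HCT116 line with beta catenin targeted HCT116 as companion control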
HUVEC prolif 384: inhibitors of human endothelial cell proliferation. viability, % at 10 µM (by protocol). HUVEC proliferation, CellTiter-Glo luminescence, 72 h; hits give low values. 86,000 compounds, 1.1% hits;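 active = viability at or below 30%; inactive = viability above 30%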
Cav32 inh: inhibitors of human Cav3.2 T-type calcium channel | B-score at 10 µM | O95180 | Cav3.2-expressing cells, Fluo-4 calcium fluorescence FDSS; hits give low values | 100,000 compounds, 4% hits;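 active = single-dose well whose peak fluorescence ratio is a statistical outlier from its plate by either plate-standardised score or position-corrected B-score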
Target sequence (O95180 whole entry, looked up): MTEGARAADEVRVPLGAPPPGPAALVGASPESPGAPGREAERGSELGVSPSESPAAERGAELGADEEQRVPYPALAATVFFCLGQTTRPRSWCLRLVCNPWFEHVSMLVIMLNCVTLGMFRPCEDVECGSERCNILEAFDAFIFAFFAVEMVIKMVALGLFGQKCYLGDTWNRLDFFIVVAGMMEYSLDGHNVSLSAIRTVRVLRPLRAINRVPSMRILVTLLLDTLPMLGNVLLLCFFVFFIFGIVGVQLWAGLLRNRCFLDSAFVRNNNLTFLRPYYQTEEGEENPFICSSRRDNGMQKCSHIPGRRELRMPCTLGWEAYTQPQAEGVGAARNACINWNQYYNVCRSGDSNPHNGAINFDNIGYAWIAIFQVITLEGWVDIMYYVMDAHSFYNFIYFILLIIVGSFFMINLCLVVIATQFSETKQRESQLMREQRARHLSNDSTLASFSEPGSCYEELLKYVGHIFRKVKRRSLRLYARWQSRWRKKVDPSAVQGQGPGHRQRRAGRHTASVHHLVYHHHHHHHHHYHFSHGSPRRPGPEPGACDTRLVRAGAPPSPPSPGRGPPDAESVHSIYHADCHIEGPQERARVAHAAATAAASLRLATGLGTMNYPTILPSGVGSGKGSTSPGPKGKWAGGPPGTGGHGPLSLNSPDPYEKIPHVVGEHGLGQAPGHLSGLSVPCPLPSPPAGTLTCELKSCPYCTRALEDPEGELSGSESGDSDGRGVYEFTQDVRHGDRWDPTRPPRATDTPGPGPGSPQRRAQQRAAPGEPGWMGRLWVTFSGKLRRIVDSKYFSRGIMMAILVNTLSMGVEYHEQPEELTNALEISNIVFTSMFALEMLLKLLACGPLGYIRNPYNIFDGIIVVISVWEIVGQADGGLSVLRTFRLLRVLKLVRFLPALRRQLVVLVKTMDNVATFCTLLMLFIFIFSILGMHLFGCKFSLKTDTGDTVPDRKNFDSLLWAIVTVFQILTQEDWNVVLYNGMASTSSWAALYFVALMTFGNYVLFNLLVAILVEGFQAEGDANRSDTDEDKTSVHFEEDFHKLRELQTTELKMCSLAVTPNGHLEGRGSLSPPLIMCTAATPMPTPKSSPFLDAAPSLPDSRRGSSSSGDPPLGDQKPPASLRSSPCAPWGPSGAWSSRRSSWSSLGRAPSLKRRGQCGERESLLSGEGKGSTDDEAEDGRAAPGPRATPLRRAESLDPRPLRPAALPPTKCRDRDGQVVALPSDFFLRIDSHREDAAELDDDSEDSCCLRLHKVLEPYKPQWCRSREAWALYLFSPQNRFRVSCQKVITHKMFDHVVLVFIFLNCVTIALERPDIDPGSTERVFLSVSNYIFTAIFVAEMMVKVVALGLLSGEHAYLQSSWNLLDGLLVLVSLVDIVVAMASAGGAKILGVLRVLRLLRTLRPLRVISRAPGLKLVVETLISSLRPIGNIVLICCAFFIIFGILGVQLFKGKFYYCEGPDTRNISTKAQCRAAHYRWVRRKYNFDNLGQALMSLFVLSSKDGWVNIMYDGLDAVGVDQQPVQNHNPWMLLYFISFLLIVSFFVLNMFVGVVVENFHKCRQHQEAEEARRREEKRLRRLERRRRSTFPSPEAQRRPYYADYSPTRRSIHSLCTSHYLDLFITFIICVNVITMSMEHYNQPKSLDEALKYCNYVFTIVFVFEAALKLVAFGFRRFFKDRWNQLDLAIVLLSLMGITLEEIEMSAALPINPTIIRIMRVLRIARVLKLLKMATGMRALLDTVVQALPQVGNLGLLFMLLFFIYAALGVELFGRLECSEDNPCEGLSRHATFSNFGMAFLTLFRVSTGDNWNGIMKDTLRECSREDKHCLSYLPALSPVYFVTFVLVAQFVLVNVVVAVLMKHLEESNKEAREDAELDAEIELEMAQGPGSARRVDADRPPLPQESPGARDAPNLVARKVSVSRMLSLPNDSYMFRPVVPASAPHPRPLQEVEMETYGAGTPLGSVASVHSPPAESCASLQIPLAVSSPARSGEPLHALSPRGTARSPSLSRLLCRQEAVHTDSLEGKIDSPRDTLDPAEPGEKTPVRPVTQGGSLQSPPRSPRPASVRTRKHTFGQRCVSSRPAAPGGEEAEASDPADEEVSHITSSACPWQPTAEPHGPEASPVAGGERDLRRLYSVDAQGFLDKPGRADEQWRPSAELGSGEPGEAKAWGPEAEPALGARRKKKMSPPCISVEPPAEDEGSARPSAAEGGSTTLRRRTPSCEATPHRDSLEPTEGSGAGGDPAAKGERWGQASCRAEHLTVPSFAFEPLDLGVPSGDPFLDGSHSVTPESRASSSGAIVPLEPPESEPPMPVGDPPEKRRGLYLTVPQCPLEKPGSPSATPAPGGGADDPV
bCat KO growth: beta-catenin-lacking colon tumor cell growth suppression | HCT116 beta-catenin knockout viability, CellTiter-Glo, 60 h; hits give low values | viability, % at 10 µM | 140,000 compounds, 1.5% hits;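 active = viability at or under a set limit, the compound median less 4 SD, cut at about 6% in these data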
H69AR growth 86K: growth inhibitors of human H69AR lung tumor cells; H69AR lung tumor viability, ATP luminescence, 72 h; hits give low values; viability, % at 10 µM; 85,000 compounds, 6% hits; AID 598;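 active = viability at or below 40%; inactive = viability above 40%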;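 also: multidrug resistant small cell line overexpressing MRP-1 efflux transporter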
A number is an active result; - = inactive; . = no result shown. Shown are actives, neighbours in structure and some others; about 7.1% of the full set was active somewhere.

SMILES | Lung fibro prol | PTEN del growth | HUVEC prolif 384 | Cav32 inh | bCat KO growth | H69AR growth 86K
Oc1ccccc1-c1nc2cnccn2c1Nc1ccc2c(c1)OCCO2 | - | 3.3 | - | - | 4.3 | -
Cc1sc(NC(=S)NC(=O)C2CCCCC2)c(C(N)=O)c1C | . | - | . | . | - | .
CCOc1ccc(C(=O)N/N=C(\c2ccccc2)c2ccccn2)cc1 | . | 2.6 | . | - | 3.7 | .
COc1ccc(CCCc2nnc(SCC(=O)Nc3cc(C)c(C)cc3Br)o2)cc1 | - | - | - | -5.1 | - | -
COc1ccc(S(=O)(=O)Cc2ccc(C(=O)N3CCN(c4cc(Cl)ccc4C)CC3)o2)cc1 | - | - | - | - | - | -
COc1ccc(CNC(=O)C2CC(c3ccccc3C(F)(F)F)=NO2)cc1 (centres undefined) | . | . | . | - | . | .
On1c2c(c3c4nonc4ccc31)CCCC2 | - | - | - | -5.8 | - | -
CCOC(=O)Cn1c(=O)c2c(nc(N3CCCCC3)n2Cc2ccccc2)n(C)c1=O | - | - | - | . | - | 24
CCOc1ccc2nc(NCCCO)[nH]c2c1 | - | - | - | - | - | -
Cc1ccc(CNC(=O)C(Cc2ccccc2)NS(=O)(=O)c2ccc(Br)s2)cc1 (centres undefined) | . | - | . | . | - | .
O=C(N/N=C/c1ccc(OC(F)F)cc1)c1ccc(Br)cc1 | . | - | . | . | - | .
CCOC(=O)Cn1c(=O)n(Cc2ccco2)c(=O)c2ccc(C(=O)NCCc3ccccc3)cc21 | - | - | - | -4.6 | - | -
O=S(=O)(N/N=C1\CC(c2ccccc2)Oc2ccccc21)c1ccccc1 (centres undefined) | - | - | - | -7.7 | - | -
Cc1cc(C)cc(N(CC(=O)N2CCn3c2nc2ccccc23)S(=O)(=O)c2c(C)noc2C)c1 | - | - | - | -5.63 | - | -
COc1ccc(-c2c(C)[nH]n3c(=O)c(Cc4ccccc4)c(C)nc23)cc1 | . | - | . | . | - | .
COc1cccc(-c2nc(NC(C)C)c3ccccc3n2)c1O | - | - | - | . | - | -
O=C(Oc1ccc(NC2=C(Cl)C(=O)c3ccccc3C2=O)cc1)c1ccc([N+](=O)[O-])cc1 | . | 1.1 | . | . | 0.9 | .
COC(=O)COc1ccc(S(=O)(=O)N2CCc3ccccc3C2)cc1 | 25.0 | - | 18.8 | - | - | -
Cc1cc(C)c(OCC(=O)Nc2cccc(NC(=O)c3ccco3)c2)c(Br)c1 | - | - | - | -4.4 | - | -
CCOC(=O)[C@H](CCc1ccccc1)N[C@@H](C)C(=O)N1[C@H](C(=O)O)C[C@@H]2CCC[C@@H]21 | . | . | . | - | . | .
CC(C)(C)c1ccc(CN2N=Nc3ccccc3S2(=O)=O)cc1 | 17 | - | 9.6 | - | - | 0.7
O=C(CSc1nnc(Cn2nnc3ccccc32)o1)Nc1cccc(Cl)c1 | - | - | - | - | - | -
CN(C(=O)CSc1nc(-c2ccccc2)cn1N)C(c1ccccc1)c1ccccc1 | - | - | - | -6.5 | - | -
Cc1[nH]nc2c1C(c1ccc(-c3ccccc3C#N)o1)C(C#N)=C(N)O2 (centres undefined) | - | - | - | -4.41 | - | 1.6
Cn1c(=O)c2c(nc(SCC(=O)NC3CCCCC3)n2C)n(C)c1=O | - | . | - | . | . | -
SMILES | Lung fibro prol | PTEN del growth | HUVEC prolif 384 | Cav32 inh | bCat KO growth | H69AR growth 86K
CCOC(=O)C1=C(C)NC(=O)C1CC(=O)O (centres undefined) | . | - | . | . | - | .
Cc1cc(OCc2cc3c(cc2Cl)OCO3)c2c(C)cc(=O)oc2c1 | . | - | . | . | - | .
CCN(CC)C(=O)Oc1cc(=O)n2c3c(cccc13)CCC2 | . | - | . | . | - | .
CCCc1nc(SCC(=O)NCc2ccc3c(c2)OCO3)c2c(=O)n(C)c(=O)n(C)c2n1 | - | . | - | . | . | 13
Cc1ccc(C(=O)C2CCN(CC(=O)Nc3nc(C)cs3)CC2)cc1 | . | - | . | - | - | .
O=C(CCc1c[nH]c2ccccc12)NCc1ccc2c(c1)OCO2 | - | - | - | - | - | -
COc1ccc2c(COC(=O)CNC(=O)C34CC5CC(CC(C5)C3)C4)cc(=O)oc2c1 | . | - | . | . | - | .
COc1ccccc1NC(=O)CN1CCCCC1 | - | - | - | - | - | -
CC1CC(C)CN(C(=O)CSc2nnc(-c3ccc(Cl)s3)o2)C1 (centres undefined) | - | - | - | -3.4 | - | -
CC(Sc1nnc(Cc2cccs2)n1C1CCCCC1)C(=O)N1CCc2ccccc21 (centres undefined) | - | - | - | -6.5 | - | -
O=C(OCC#CCSc1nnc(-c2ccc([N+](=O)[O-])cc2)o1)c1cccs1 | - | - | - | - | - | 37
CC(=O)Nc1ccc(NC(=O)C(Cc2ccccc2)NC(=O)C2CCC(C)CC2)cc1 (centres undefined) | . | - | . | . | - | .
CC1(C)Cc2c(C#N)c(N3CCN(C(=O)c4ccccc4)CC3)nc(-c3ccco3)c2CS1 | . | - | . | - | - | .
Cc1ccc(C(=O)CC2(O)C(=O)N(C)c3ccc(Br)cc32)c(C)c1 (centres undefined) | - | - | - | - | - | 36.4
CCOC(=O)c1c(C)oc2c1c(C(c1cccnc1)N1CCCCC1)c(O)c1ccccc12 (centres undefined) | - | - | - | - | - | 7.3
COc1cc([N+](=O)[O-])ccc1NC(=O)CCCOc1cccc(C)c1 | . | - | . | -3.41 | - | .
CCCCn1c(=N)n(CCOc2ccc(C)cc2)c2ccccc21 | . | 1.9 | . | . | 1.9 | .
CCN1/C(=C/c2ccc3cccc(C)c3[n+]2CC)Sc2ccccc21 | . | 2.0 | . | -3.9 | 1.7 | .
Cc1cc(C)n(-c2ccc(C(=O)Nc3cc(S(=O)(=O)N(C)C)ccc3Cl)cc2)n1 | . | - | . | . | - | .
COc1ccc(NC(=O)Nc2cccc([N+](=O)[O-])c2)cc1Cl | . | - | . | . | 5.0 | .
COc1ccc(NC(=S)N2CCN(Cc3ccco3)CC2)c(OC)c1 | . | - | . | . | - | .
Cc1cccc(NC(=O)c2ccc([N+](=O)[O-])s2)c1C | . | 2.2 | . | . | 2.9 | .
CC(=O)SCC(Cc1ccccc1)C(=O)NCC(=O)OCc1ccccc1 (centres undefined) | . | . | . | -5.2 | . | .
CC(NC(=O)CCC(=O)NC(C)C1COc2ccccc2O1)C1COc2ccccc2O1 (centres undefined) | - | - | - | -8.8 | - | -
Cc1cc(N2CCC(N(C)C3CCCC3)CC2)nc2cc(O)ccc12 | - | - | - | . | - | 1.1
O=C1c2ccccc2-c2nnc(-c3ccccc3)cc21 | . | - | . | - | - | .
C=CCN(C/C(=N\O)c1sc(C(=O)OCC)nc1C)c1cccc(Br)c1 | . | . | . | - | . | .
COc1ccc(-c2nn(-c3ccccc3)cc2C(=O)Nc2nccs2)cc1 | - | - | - | -5.8 | - | 23
CCCCOc1ccc(C(=O)N2CCC(C)CC2)cc1 | - | - | - | - | - | -
CC(C)C(=O)Nc1ccc(C(=O)c2ccccc2)cc1 | - | - | - | - | - | -
